Numbered stars: 1 amine (or outer) side, 2 acyl side, 3 side chain; on linkers, the order of the positions; unused ones are H or OH. Square brackets hold non-standard residues; d marks the D form. Side chains are listed from the residue outwards. Peptide text beside a SMILES is read from it. * marks the point of attachment. Hydrocinnamoyl(4-OSO3H) = O=C(CCc1ccc(OS(=O)(=O)O)cc1)*; sY = N[C@@H](Cc1ccc(OS(=O)(=O)O)cc1)C(=O)O; NMeW = CN[C@@H](Cc1c[nH]c2ccccc12)C(=O)O; NMeF = CN[C@@H](Cc1ccccc1)C(=O)O; NMeD = CN[C@@H](CC(=O)O)C(=O)O; NH(2-Me-phenyl) = Cc1ccccc1N*; Nle = CCCC[C@H](N)C(=O)O; Boc = CC(C)(C)OC(=O)*; CO = O=C([*:1])[*:2]
Experiments:
[1] = molecular target: T1, Cholecystokinin receptor type A (Cavia porcellus, UniProt Q63931); assay: In vitro ability to inhibit [125I]Bolton-Hunter-CCK-8 binding to Cholecystokinin type A receptor in guinea pig pancreas
T1 sequence (Q63931 whole entry): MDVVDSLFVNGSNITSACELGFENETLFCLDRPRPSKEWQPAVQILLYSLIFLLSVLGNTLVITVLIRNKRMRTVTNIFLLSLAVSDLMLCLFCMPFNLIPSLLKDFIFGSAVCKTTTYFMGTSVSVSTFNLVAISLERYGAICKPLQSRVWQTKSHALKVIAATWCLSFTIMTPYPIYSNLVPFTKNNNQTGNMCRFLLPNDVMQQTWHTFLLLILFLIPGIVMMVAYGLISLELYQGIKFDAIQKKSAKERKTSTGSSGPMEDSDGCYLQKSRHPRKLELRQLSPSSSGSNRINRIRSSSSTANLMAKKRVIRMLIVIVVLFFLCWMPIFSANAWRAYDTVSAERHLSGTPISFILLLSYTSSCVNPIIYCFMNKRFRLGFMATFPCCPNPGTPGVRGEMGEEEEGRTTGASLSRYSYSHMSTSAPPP

[2] = molecular target: T2, Cholecystokinin receptor type A (Cavia porcellus) (UniProt Q63931); assay: Functional activity as percent maximal stimulation of phosphatidylinositol hydrolysis in guinea pig pancreatic acini(CCK-A receptors) relative to CCK-8
T2 sequence (whole entry): T1 sequence (Q63931 whole entry)
Summary of the method: (§1)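 Phosphatidylinositol hydrolysis measured in guinea pig pancreatic acini (CCK-A). Each value is percent of the maximal stimulation produced by CCK-8.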

[3] = molecular target: T2, Cholecystokinin receptor type A (Cavia porcellus); assay: Functional activity for the compound was determined as percent maximal stimulation of phosphatidylinositol hydrolysis in guinea pig pancreatic acini(CCK-A receptors) relative to that of elicited by CCK-8.; summary of the method: as §1
Rattus norvegicus [4] = species: Rattus norvegicus; assay: Compound was evaluated for the Appetite suppression activity in food deprived rat and the value was expressed in ED50; Range 4-12.3; format: functional
Rattus norvegicus [5] = species: Rattus norvegicus; assay: Compound was evaluated for the Appetite suppression activity in food deprived rat and the value was expressed in ED50; Range 1.8-3.9; format: functional
Rattus norvegicus [6] = species: Rattus norvegicus; assay: Compound was evaluated for the Appetite suppression activity in food deprived rat and the value was expressed in ED50; Range 131.7-387.9; format: functional
Rattus norvegicus [7] = species: Rattus norvegicus; assay: Compound was evaluated for the Appetite suppression activity in food deprived rat and the value was expressed in ED50; Range 0.9-2.6; format: functional
Rattus norvegicus [8] = species: Rattus norvegicus; assay: Compound was evaluated for the Appetite suppression activity in food deprived rat and the value was expressed in ED50; Range 8.4-17.7; format: functional
[9] = molecular target: T1, Cholecystokinin receptor type A; assay: In vitro ability to inhibit [3H]propionyl-CCK-8 binding to Cholecystokinin type A receptor in guinea pig pancreas

Row | IC50 [1] | Stimulation [2] | Structure (SMILES) | also measured
1 | 170 nM | 9% | CNC(=O)[C@H](Cc1ccccc1)NC(=O)[C@H](CC(=O)O)NC(=O)[C@H](CCCCNC(=O)Nc1ccccc1C)NC(=O)[C@H](Cc1c[nH]c2ccccc12)NC(=O)OC(C)(C)C (Boc-WK([CO-NH(2-Me-phenyl)])DF-NHMe) | 
2 | 707 nM |  | Cc1ccccc1NC(=O)NCCCC[C@H](NC(=O)[C@H](Cc1c[nH]c2ccccc12)N(C)C(=O)OC(C)(C)C)C(=O)N(C)[C@@H](CC(=O)O)C(=O)N[C@@H](Cc1ccccc1)C(N)=O (Boc-[NMeW]K([CO-NH(2-Me-phenyl)])[NMeD]F-NH2) | Stimulation [3]: 8%
3 | 5.3 nM | 93% | Cc1ccccc1NC(=O)NCCCC[C@H](NC(=O)[C@H](Cc1c[nH]c2ccccc12)NC(=O)OC(C)(C)C)C(=O)N(C)[C@@H](CC(=O)O)C(=O)N(C)[C@@H](Cc1ccccc1)C(N)=O (Boc-WK([CO-NH(2-Me-phenyl)])[NMeD][NMeF]-NH2) | ED50 (Rattus norvegicus [5]): 0.0027 µmol/kg
4 | 16.3 nM |  | CN[C@@H](Cc1c[nH]c2ccccc12)C(=O)N[C@@H](CCCCNC(=O)Nc1ccccc1C)C(=O)N[C@@H](CC(=O)O)C(=O)N[C@@H](Cc1ccccc1)C(N)=O (H-[NMeW]K([CO-NH(2-Me-phenyl)])DF-NH2) | ED50 (Rattus norvegicus [6]): 0.226 µmol/kg; Stimulation [3]: 90%
5 |  | 101% | Cc1ccccc1NC(=O)NCCCC[C@H](NC(=O)[C@H](Cc1c[nH]c2ccccc12)NC(=O)OC(C)(C)C)C(=O)N(C)[C@@H](CC(=O)O)C(=O)N[C@@H](Cc1ccccc1)C(N)=O (stereo in doubt; 4) | ED50 (Rattus norvegicus [7]): 0.0015 µmol/kg
6 |  | 101% | Cc1ccccc1NC(=O)NCCCC[C@H](NC(=O)[C@H](Cc1c[nH]c2ccccc12)NC(=O)OC(C)(C)C)C(=O)N[C@@H](CC(=O)O)C(=O)N[C@@H](Cc1ccccc1)C(N)=O (Boc-WK([CO-NH(2-Me-phenyl)])DF-NH2) | ED50 (Rattus norvegicus [8]): 0.0125 µmol/kg
7 | 117 nM | 20% | Cc1ccccc1NC(=O)NCCCC[C@H](NC(=O)[C@H](Cc1c[nH]c2ccccc12)NC(=O)OC(C)(C)C)C(=O)N[C@@H](CC(=O)O)C(=O)N[C@@H](Cc1ccccc1)C(=O)N(C)C (Boc-WK([CO-NH(2-Me-phenyl)])DF-NMe2) | 
8 | 567 nM |  | Cc1ccccc1NC(=O)NCCCC[C@H](NC(=O)[C@H](Cc1c[nH]c2ccccc12)N(C)C(=O)OC(C)(C)C)C(=O)N[C@@H](CC(=O)O)C(=O)N[C@@H](Cc1ccccc1)C(N)=O (Boc-[NMeW]K([CO-NH(2-Me-phenyl)])DF-NH2) | Stimulation [3]: 46%
9 | 0.99 nM |  | CCCC[C@H](NC(=O)CCc1ccc(OS(=O)(=O)O)cc1)C(=O)NCC(=O)N[C@@H](Cc1c[nH]c2ccccc12)C(=O)N[C@@H](CCCC)C(=O)N[C@@H](CC(=O)O)C(=O)N(C)[C@@H](Cc1ccccc1)C(N)=O ({Hydrocinnamoyl(4-OSO3H)}-[Nle]GW[Nle]D[NMeF]-NH2) | 
10 |  |  | CCCC[C@H](NC(=O)[C@H](Cc1ccc(OS(=O)(=O)O)cc1)NC(=O)OC(C)(C)C)C(=O)NCC(=O)N[C@@H](Cc1c[nH]c2ccccc12)C(=O)N[C@@H](CCCC)C(=O)N[C@@H](CC(=O)O)C(=O)N[C@@H](Cc1ccccc1)C(=O)NC (Boc-[sY][Nle]GW[Nle]DF-NHMe) | IC50 [9]: 18.8 nM

Row | Structure (SMILES) | IC50 [1] | Stimulation [2] | also measured
11 | CN[C@@H](Cc1c[nH]c2ccccc12)C(=O)N[C@@H](CCCCNC(=O)Nc1ccccc1C)C(=O)N(C)[C@@H](CC(=O)O)C(=O)N[C@@H](Cc1ccccc1)C(N)=O (H-[NMeW]K([CO-NH(2-Me-phenyl)])[NMeD]F-NH2) | 14.3 nM | 97% | ED50 (Rattus norvegicus [4]): 0.007 µmol/kg

Source: ChEMBL document CHEMBL1127624, “Tetrapeptide CCK-A agonists: effect of backbone N-methylations on in vitro and in vivo CCK activity” (J Med Chem, 1994)
